Experiment [1] in a line: Inhibition of recombinant full-length wild type Symbiobacterium thermophilum S1PL using RBM13 as fluorogenic substrate incubated for 1 hr. The method in brief: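 StS1PL, expressed and purified in-house, used at 25 µg/mL final. Buffer: 1 mM potassium phosphate pH 7.2 with 100 mM NaCl, 1 mM EDTA, 1 mM DTT and 10 µM PLP. RBM13 at 125 µM final; 37 °C for 1 h. Stopped with MeOH, then glycine-NaOH pH 10.6 for 20 min at 37 °C. Umbelliferone read at ex/em 355/460 nm against a calibration curve. IC50 fitted from % activity vs log[I].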

In experiment [2] the target is T1, Sphingosine-1-phosphate lyase 1 (Homo sapiens, UniProt O95470).
T1 sequence (O95470 whole entry): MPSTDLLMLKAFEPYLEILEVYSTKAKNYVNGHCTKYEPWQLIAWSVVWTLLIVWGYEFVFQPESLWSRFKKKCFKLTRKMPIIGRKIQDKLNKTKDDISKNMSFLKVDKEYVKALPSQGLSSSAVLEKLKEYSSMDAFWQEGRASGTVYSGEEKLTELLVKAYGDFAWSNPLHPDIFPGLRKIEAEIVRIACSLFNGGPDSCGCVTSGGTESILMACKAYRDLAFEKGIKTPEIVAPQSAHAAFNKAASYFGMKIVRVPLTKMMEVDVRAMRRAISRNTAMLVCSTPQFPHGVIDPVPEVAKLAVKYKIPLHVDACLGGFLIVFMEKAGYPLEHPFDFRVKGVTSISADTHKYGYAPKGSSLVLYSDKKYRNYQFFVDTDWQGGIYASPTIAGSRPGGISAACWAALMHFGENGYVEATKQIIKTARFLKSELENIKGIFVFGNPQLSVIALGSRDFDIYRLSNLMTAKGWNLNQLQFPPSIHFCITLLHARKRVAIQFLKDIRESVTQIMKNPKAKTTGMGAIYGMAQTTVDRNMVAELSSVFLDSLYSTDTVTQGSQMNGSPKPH
The experiment can be described thus: Inhibition of recombinant human S1PL using RBM13 as fluorogenic substrate incubated for 1 hr. In short, it runs like this: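 Recombinant hS1PL at 3 µg/mL final in 100 mM HEPES pH 7.4 with 0.1 mM EDTA, 0.05% Triton X-100, 0.01% Pluronic F127 and 100 µM PLP. RBM13 at 125 µM final; 37 °C for 1 h. MeOH stop, then glycine-NaOH pH 10.6 for 20 min at 37 °C. Umbelliferone fluorescence at 355/460 nm, calibration curve. IC50 from % activity vs log[I].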

Experiment [3] concerns the target T1, Sphingosine-1-phosphate lyase 1. The experiment in a line: Competitive inhibition of human S1PL using varying levels of RBM13 as substrate by Lineweaver-Burk plot analysis.
In experiment [4] the test system is Symbiobacterium thermophilum. The experiment in a line: Inhibition of recombinant full-length wild type Symbiobacterium thermophilum S1PL at 250 uM using RBM13 as fluorogenic substrate incubated for 1 hr relative to control.
The target in experiment [5] is T2, Sphingosine-1-phosphate lyase 1 (Homo sapiens) (UniProt O95470).
T2 sequence (whole entry): T1 sequence (O95470 whole entry)
The experiment in a line: Inhibition of recombinant human S1PL at 250 uM using RBM13 as fluorogenic substrate incubated for 1 hr relative to control.

In experiment [6] the target is T3, Sphingosine-1-phosphate lyase 1 (Mus musculus, UniProt Q8R0X7).
T3 sequence (Q8R0X7 whole entry): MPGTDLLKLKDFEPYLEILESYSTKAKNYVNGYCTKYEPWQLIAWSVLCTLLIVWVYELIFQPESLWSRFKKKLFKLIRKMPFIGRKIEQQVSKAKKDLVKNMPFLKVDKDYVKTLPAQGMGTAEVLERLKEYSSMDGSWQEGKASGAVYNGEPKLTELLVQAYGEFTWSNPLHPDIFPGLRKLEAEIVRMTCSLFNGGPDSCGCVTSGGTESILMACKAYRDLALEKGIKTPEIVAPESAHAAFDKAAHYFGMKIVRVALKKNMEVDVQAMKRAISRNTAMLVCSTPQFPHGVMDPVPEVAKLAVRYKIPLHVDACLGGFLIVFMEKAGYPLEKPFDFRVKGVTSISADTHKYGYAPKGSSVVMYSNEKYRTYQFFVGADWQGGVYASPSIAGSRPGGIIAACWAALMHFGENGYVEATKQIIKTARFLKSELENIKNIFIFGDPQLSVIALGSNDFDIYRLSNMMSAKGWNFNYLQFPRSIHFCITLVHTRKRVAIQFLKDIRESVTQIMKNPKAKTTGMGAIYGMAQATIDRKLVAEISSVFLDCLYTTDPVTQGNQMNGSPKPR
The experiment can be described thus: Inhibition of mouse liver microsomal S1PL using S1P as substrate incubated for 20 mins by ESI-LC/MS analysis. It is filed as microsomes, Microsome. For orientation: Liver microsomes are vesicles of endoplasmic reticulum, rich in cytochrome P450 enzymes.

pIC50, pKi: −log10 of the molar value.

Broadly, the pIC50 is −log10 of the IC50, conventionally taken in molar units. Usually pKi stands for the negative decadic logarithm of the Ki, by convention in mol/L. A higher pKi goes with a small Ki. A word on the inhibition: it is the drop in the measured response relative to a control, in per cent.

For the molecule `CCCCCCCCCCCCCCC[C@@H](O)[C@H](COP(=O)(O)O)NCc1c(COP(=O)(O)O)cnc(C)c1O`, the figures for the pIC50 in experiment [1] and in experiment [2] were 4.33 and 4.09, respectively.
In the same order, the values of `CCCCCCCCCCCCC/C=C/[C@@H](O)[C@H](COP(=O)(O)O)NCc1c(COP(=O)(O)O)cnc(C)c1O` are 4.27 and 4.05.
As for `CCCCCCCCCCCCCCC[C@@H](O)[C@H](COP(=O)(O)O)N=[N+]=[N-]`, the pIC50 is 4.60 in experiment [1] and 4.59 in experiment [2]. The same molecule gave a pKi in experiment [3] of 4.72.
For the molecule `CCCCCCCCCCCCCCC[C@H](O)[C@@H](COP(=O)(O)O)N=[N+]=[N-]`, the values for the pIC50 in experiment [1] and in experiment [2] were 4.59 and 4.97, respectively. The molecule also showed a pKi in experiment [3] of 5.20.
The like results for `CCCCCCCCCCCCC/C=C/[C@@H](O)[C@@H](COP(=O)(O)O)N=[N+]=[N-]` were, in that order, 4.93, 4.64 and 4.76.
The like results for `CCCCCCCCCCCCCCC[C@@H](O)[C@@H](COP(=O)(O)O)N=[N+]=[N-]` were, in that order, 4.61, 4.55 and 4.44.
`Cc1ncc(COP(=O)(O)O)c(CNCCOP(=O)(O)O)c1O`: the inhibition in experiment [4] and in experiment [5] was 20% throughout.
In the case of `CCCCCCCCCCCCC/C=C/[C@H](O)[C@H](COP(=O)(O)O)N=[N+]=[N-]`, the values for the pIC50 in experiment [1] and in experiment [2] were 4.80 and 4.54, respectively. In addition, the pKi in experiment [3] was 4.69.
With `CCCCCCCCc1ccc(CCC(N)(CO)CO)cc1` [FINGOLIMOD], the pIC50 in experiment [6] was 4.28.
Turning to `CCCCCCCCCCCCC/C=C/[C@H](O)[C@@H](COP(=O)(O)O)N=[N+]=[N-]`, the pIC50 in experiment [1] was 4.86; in experiment [2], 5.28. The molecule further gave a pKi in experiment [3] of 5.25.
With `CCCCCCCCCCCCCCC[C@H](O)[C@H](COP(=O)(O)O)N=[N+]=[N-]`, the pIC50 in experiment [1] is 4.57; in experiment [2], 4.66. This molecule also gave a pKi in experiment [3] of 4.79.
With `CCCCCCCCCCCCC/C=C/[C@@H](O)[C@H](COP(=O)(O)O)N=[N+]=[N-]`, the pIC50 in experiment [1] was 4.89; in experiment [2] it was 5.00. The molecule also showed a pKi in experiment [3] of 5.04.

The values above are taken from ChEMBL document CHEMBL4715757, “Studies on the inhibition of sphingosine-1-phosphate lyase by stabilized reaction intermediates and stereodefined azido phosphates” (Eur J Med Chem, 2016).
